PDI turbidity: inhibitors of human protein disulfide isomerase; P07237; PDI insulin aggregation turbidity, A650, 90 min; inhibition, % at 10 µM; 350,000 compounds, 0.052% hits;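 active = mean inhibition across replicates of 30% or more, whatever share of single replicates reach that level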
S100A4 MyoIIA: inhibitors of human S100A4 binding to myosin IIA peptide. S100A4/TAMRA-MyoIIA peptide fluorescence polarization. P26447. inhibition, % at 10.7 µM. AID 652163. 360,000 compounds, 0.14% hits;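 active = mean inhibition of at least 70% across replicates, with every replicate also reaching that level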
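Test system: S100A4 monomer protein. Medium: HEPES buffer with Ca2+, pH 7.2. Reagent: fluorescent myosin IIA peptide, 5 nM. Compound dosing: single-point compound testing. Timing: 5 min between mix addition and reading. Benchmarks: DMSO neutral and TFP positive wells.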
ERAP1 HTS inh: inhibitors of human ERAP1 aminopeptidase. Q9NZ08. recombinant ERAP1, Leu-AMC fluorescence, 60 min. inhibition, % at 10.7 µM. 340,000 compounds, 0.15% hits. AID 652197;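 active = mean replicate inhibition of at least 30%, or all replicates individually reaching that 30% level; inactive = mean below 30% and not every replicate reaching it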
FGF22 binding: binders of recombinant human FGF22 by thermal shift. SYPRO orange fluorescence; percent of sucrose octasulfate shift, DMSO zero. activity (Tm shift, normalised), % at 9.99 µM. Q9HCT0. 340,000 compounds, 1.5% hits;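 active = mean Tm shift, scaled 0 neutral to 100 positive control, at about 1.3% or above, every replicate too, limit read from the data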
Target sequence (Q9HCT0 whole entry, looked up): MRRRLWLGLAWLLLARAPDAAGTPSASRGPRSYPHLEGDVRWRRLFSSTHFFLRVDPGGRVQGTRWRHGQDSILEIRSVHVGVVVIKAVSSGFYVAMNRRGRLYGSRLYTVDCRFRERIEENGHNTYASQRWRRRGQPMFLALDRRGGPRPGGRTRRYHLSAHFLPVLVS
ERp5 inh: inhibitors of human ERp5; ERp5 insulin aggregation, absorbance 650 nm, 90 min; AID 651711; inhibition, % at 9.99 µM; 350,000 compounds, 0.05% hits;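 active = mean replicate inhibition above about 25%, with every replicate also reaching it, limit read from the data, passing the limit was not always enough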
Target sequence (Q15084 whole entry, looked up): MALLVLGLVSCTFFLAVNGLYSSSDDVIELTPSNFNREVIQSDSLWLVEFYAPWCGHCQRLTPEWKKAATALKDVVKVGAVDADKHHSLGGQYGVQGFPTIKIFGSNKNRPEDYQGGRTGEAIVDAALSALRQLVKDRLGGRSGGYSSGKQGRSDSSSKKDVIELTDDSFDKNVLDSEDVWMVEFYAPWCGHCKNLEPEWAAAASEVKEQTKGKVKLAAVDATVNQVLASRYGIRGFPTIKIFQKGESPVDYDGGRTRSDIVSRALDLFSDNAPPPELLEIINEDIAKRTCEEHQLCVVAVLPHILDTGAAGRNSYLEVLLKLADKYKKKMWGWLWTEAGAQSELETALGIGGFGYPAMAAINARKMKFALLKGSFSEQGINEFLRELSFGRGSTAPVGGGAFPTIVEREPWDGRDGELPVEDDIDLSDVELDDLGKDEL
Each line names hits and unclear results; the compound was inactive in the other large screens. The entries come from a sample that favours hits as a whole.

O=C(Cc1cc(=O)oc2cc(O)ccc12)N[C@@H](Cc1c[nH]c2ccccc12)C(=O)O	none
O=C(c1ccccc1F)N1C[C@@H]2[C@H](c3ccccc31)[C@@H](CO)N2C(=O)C1CCCC1	none (no result: PDI turbidity)
Cc1ccccc1C(=O)N1CCC(C(=O)N(CC(C)C)c2c(N)n(CC(C)C)c(=O)[nH]c2=O)CC1	none
Cc1ccc(-n2nc(C)c(/C=N/NC(=O)c3cccnc3)c2Cl)cc1	none
COc1ccc(Cl)cc1NC(=O)CN(C)C(=O)c1cccc(S(=O)(=O)N2CCN(C)CC2)c1	none
CCOC(=O)Cc1csc(NC(=O)COc2ccc(C)cc2)n1	FGF22 binding 43
C[C@@H]1CCCCO[C@@H](CN(C)CC2CCCCC2)[C@@H](C)CN([C@H](C)CO)C(=O)c2cc(NS(=O)(=O)c3cn(C)cn3)ccc2O1	S100A4 MyoIIA 133 (no result: PDI turbidity)
CCNC(=S)N(CCN(C)C)Cc1cc2cc(OCC)ccc2[nH]c1=O	FGF22 binding 43.8
Cc1ccc(NC(=O)c2cccc(S(C)(=O)=O)c2)cc1	ERp5 inh 26
O=C(N[C@@H]1C[C@@H]2O[C@H](CO)CC[C@@H]2O[C@@H]1CCc1ccc(-c2cccnc2)cc1)c1cccc(F)c1	none (no result: PDI turbidity)
COCCCn1c(=O)c2sccc2n2c(CCCC(=O)N3CCN(c4ccccn4)CC3)nnc12	none
CC1=C(C(=O)N2CCOCC2)CC(CC(=O)NCc2cccs2)C(=O)N1Cc1ccc(F)cc1 (configuration not stated)	none
Cc1ccc2c(c1)nc(-n1nc(C)cc1C)c1nnnn12	FGF22 binding 42.9
CC(C)NS(=O)(=O)c1ccc(OCC(=O)Nc2cccc(F)c2)cc1	FGF22 binding 43
O=C(N/C(=C/c1ccccc1)C(=O)N1CCOCC1)c1ccc([N+](=O)[O-])cc1	none
Cc1ccc(S(=O)(=O)N(C)C[C@H]2OCCCC[C@H](C)Oc3ccc(NS(=O)(=O)c4ccccc4)cc3C(=O)N([C@H](C)CO)C[C@@H]2C)cc1	S100A4 MyoIIA 97.1 (no result: PDI turbidity)
CCCCOc1ccc(C(=O)Nc2ccc(OCC(=O)N3CCOCC3)cc2)cc1	none
CCOc1ccc(NC(=O)NC(C)CC)cc1 (configuration not stated)	FGF22 binding 43
CC(C)(C)OC(=O)[C@H](Cc1ccccc1)NC(=O)c1nc[nH]c1C(=O)NCc1ccccc1	none
Cc1cccn2c(=O)c3cc(C(=O)NCC4CCCO4)c(=N)n(Cc4cccnc4)c3nc12 (configuration not stated)	ERAP1 HTS inh 105 (no result: FGF22 binding)
CC[C@@]1(C(=O)OC)N[C@H](CN(C)C(C)=O)[C@@H]2C(=O)N(Cc3ccccc3)C(=O)[C@@H]21	FGF22 binding 44
C[n+]1cccc(/C=N/NC(=O)CC23CC4CC(CC(C4)C2)C3)c1	ERAP1 HTS inh 96
Cc1cc2c(=O)[nH]c(N)nc2[nH]1	none
Cc1cccn2c(=O)c(/C=C(\C#N)C(=O)NCc3ccco3)c(N3CCCCCC3)nc12	none
CCC1=NN2C(=N)/C(=C\c3cccn3-c3ccc(Cl)cc3)C(=O)N=C2S1	FGF22 binding 47
O=C(Nc1ccc(F)cc1)N1CCN(c2ncccn2)CC1	FGF22 binding 43
CN[C@H]1CC[C@@H](c2ccc(Cl)c(Cl)c2)c2ccccc21	none
CC1(C)C2CC=C(/C=N/NC(=O)c3ccccc3O)C1C2 (configuration not stated)	FGF22 binding 43
COc1ccc2c(c1)c(=O)oc1cc(OC(C(=O)O)c3ccccc3)ccc12 (configuration not stated)	none
c1ccc2[nH]c(CCCc3nc4ccccc4[nH]3)nc2c1	none
Cc1ccc(S(=O)(=O)N(C)C[C@H]2OCCCC[C@@H](C)Oc3ccc(NS(=O)(=O)c4c(C)noc4C)cc3C(=O)N([C@H](C)CO)C[C@H]2C)cc1	none (no result: PDI turbidity)
COC(=O)c1sccc1NC(=O)Nc1cc(OC)ccc1OC	none
S=C(NCCc1ccccn1)Nc1ccc(Cl)cc1	none
COC(=O)[C@]1(Cc2ccccc2)N[C@H](CN(C)C(=O)c2ccccc2)[C@@H]2C(=O)N(Cc3ccccc3)C(=O)[C@@H]21	FGF22 binding 43
Cc1nc(SCC(=O)Nc2c(C)n(C)n(-c3ccccc3)c2=O)nc(C)c1C	none (no result: S100A4 MyoIIA, ERAP1 HTS inh, FGF22 binding, ERp5 inh)
COc1cccc(NC(=O)N[C@@H]2C=C[C@@H](CC(=O)N3CCOCC3)O[C@H]2CO)c1	none (no result: PDI turbidity)
COc1ccc(S(=O)(=O)N2CCN(C(=S)NC3CCCCC3)CC2)cc1	FGF22 binding 43
Cc1noc(C)c1NC(=O)Nc1ccc2c(c1)C(=O)N([C@@H](C)CO)C[C@@H](C)[C@H](CN(C)Cc1ccccc1)OCCCC[C@@H](C)O2	none (no result: PDI turbidity, FGF22 binding)
COc1ccc(NC2=Nc3ccccc3N3C2=Nc2c(c(C)nn2-c2ccc(C)cc2)C3c2cccnc2)cc1 (configuration not stated)	none (no result: S100A4 MyoIIA, ERAP1 HTS inh, FGF22 binding, ERp5 inh)
O=C(Cc1c(Sc2ccccc2)c2ccccc2n1Cc1ccccc1)NCCO	FGF22 binding 43.1
CCOC(=O)C1=C(C)NC(C)=C(C(=O)OCC)C1C(=O)OCC(=O)N1CCCCC1CC (configuration not stated)	none
S=C(Nc1ccccc1)N1CCN(c2ccccc2)CC1	none (no result: FGF22 binding)
Cc1cc(C)n2cc(CSc3ccc(Br)cc3)nc2n1	FGF22 binding 43
ClCc1csc(-c2ccccc2Cl)n1	FGF22 binding 43
CCCCN1C(=O)C(CC(=O)NC2CC2)CC(C(=O)N(CC)CC)=C1C (configuration not stated)	FGF22 binding 43
O=C(NCC[C@H]1CC[C@H](NC(=O)c2cccnc2)[C@@H](CO)O1)Nc1ccc(Cl)cc1	none (no result: PDI turbidity)
CC[C@]12c3[nH]c4cc(-c5ccco5)ccc4c3CCN1C(=O)[C@@H](CC(=O)NCc1ccco1)C[C@@H]2C(=O)N1CCN(C(=O)C2CC2)CC1	none
CC1(C)Cc2ccccc2C(=O)N1	none (no result: S100A4 MyoIIA, ERAP1 HTS inh, FGF22 binding, ERp5 inh)
CCOc1ncccc1C(=O)OCC(=O)c1ccc(OC)c(OC)c1	none
O=C(Nc1nc2ccccc2n1CCN1CCOCC1)c1ccc(COc2ccccc2Br)o1	FGF22 binding 43
Cc1c(O)ccc2c(CC(=O)N[C@@H](Cc3c[nH]c4ccccc34)C(=O)O)cc(=O)oc12	PDI turbidity 59.8
O=c1cc(-c2ccc([N+](=O)[O-])cc2)c2ccc(O)cc2o1	FGF22 binding 45
Cn1c(=O)c2sccc2n2c(CCCC(=O)N3CCN(c4ccccn4)CC3)nnc12	S100A4 MyoIIA 111
CCc1ccc2c(c1)NC(=O)C2(C)Cc1ccccc1C#N (configuration not stated)	none
Cc1cccc(-c2ccc3c(c2)C2CC3CCN2C(=O)OCc2ccccc2)c1 (configuration not stated)	none

Screening results deposited in PubChem BioAssay by Broad Institute.
